Laboratory results as given in ChEMBL document CHEMBL1275449, “Potent in vitro antifungal activities of naturally occurring acetylenic acids” (Antimicrob Agents Chemother, 2008).
Converted amounts (≈) assume the structure as drawn. The source made the active and inactive calls. The calls are words filed in the database; no cut-off is given here.

Assays:
Cryptococcus neoformans [1] = assay: Antifungal activity against Cryptococcus neoformans ATCC 90113 after 72 hrs by CLSI method; type: functional, organism-based; details: ATCC 90113, 72 h
Outline: (§1)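 SD broth replaced RPMI because growth in RPMI was poor; other CLSI conditions were kept. Inoculum was 1.5 × 10³ CFU/ml from colonies on SD agar, checked by plating. Twofold serial dilutions (11 concentrations) in 20% DMSO-saline were tested in duplicate. OD530 was read before and after incubation at 35°C for 72 h. Percent growth gave IC50; the MIC is the lowest concentration with no detectable growth.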

Aspergillus flavus [2] = assay: Antifungal activity against Aspergillus flavus ATCC 204304 at 10.8 uM after 48 hrs by CLSI method; type: functional, organism-based
Pichia kudriavzevii = assay: Antifungal activity against Candida krusei ATCC 6258 after 48 hrs by CLSI method; type: functional, organism-based; details: ATCC 6258, 48 h
Outline: (§2)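 Candida inocula came from 24–72-h SD agar colonies suspended in saline. They were diluted by OD630 standard curve into RPMI 1640 (0.2% dextrose, 0.03% glutamine, 0.165 M MOPS, pH 7.0) to 1.5 × 10³ CFU/ml. Compounds were run as 11 twofold dilutions in 20% DMSO-saline, in duplicate, at 35°C for 48 h, with OD530 read before and after. Percent growth at the top concentration, IC50, MIC, and MFC (SD agar plating) were derived.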

Candida albicans [3] = assay: Antifungal activity against Candida albicans ATCC 200955 after 48 hrs by CLSI method; type: functional, organism-based; details: ATCC 200955, 48 h
Outline: (§3)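 CLSI broth microdilution. Colonies from 24–72 h SD agar suspended in saline and sized by OD630 standard curve. Inoculum 1.5 × 10³ CFU/ml (final) in RPMI 1640 (0.2% dextrose, 0.03% glutamine, 0.165 M MOPS, pH 7.0). Twofold dilutions (11 levels) from 20% DMSO-saline, in duplicate. 35°C for 48 h, OD530 read before and after. IC50 fitted from % growth. MIC: no detectable growth. MFC: subculture onto SD agar.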

Aspergillus fumigatus [4] = assay: Antifungal activity against Aspergillus fumigatus ATCC 204305 after 48 h by CLSI method; details: ATCC 204305, 48 h
Candida albicans [5] = assay: Antifungal activity against Candida albicans ATCC 14053 after 48 hrs by CLSI method; type: functional, organism-based; details: ATCC 14053, 48 h; outline: as §3
Nakaseomyces glabratus = assay: Antifungal activity against Candida glabrata ATCC 90030 after 48 hrs by CLSI methodCandida glabrata; type: functional, organism-based; details: ATCC 90030, 48 h; outline: as §2
Candida albicans [6] = assay: Antifungal activity against Fluconazole resistant Candida albicans clinical isolate 17 after 48 hrs by CLSI method; type: functional, organism-based; outline: as §3
Trichophyton rubrum [7] = assay: Antifungal activity against Trichophyton rubrum ATCC MYA-4438 by CLSI method; type: functional, organism-based
Outline: (§4)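 Growth scraped from 1- to 6-week-old potato dextrose slants and filtered through Miracloth. Diluted in 5% Alamar blue-RPMI 1640 (MOPS pH 7.0) to 2.7 × 10⁴ CFU/ml. Eleven twofold dilutions in duplicate. Fluorescence at 544 nm excitation/590 nm emission read before and after 35°C, 5 days. IC50 fitted from percent growth. MIC taken as no detectable growth; MFC from clear or blue wells plated on PD agar.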

[8] = tested on: Trichophyton mentagrophytes; assay: Antifungal activity against Trichophyton mentagrophytes ATCC 9533 by CLSI method; type: functional, organism-based; outline: as §4
[9] = tested on: Trichophyton mentagrophytes; assay: Antifungal activity against Trichophyton mentagrophytes ATCC MYA-4439 by CLSI method; type: functional, organism-based; outline: as §4
Aspergillus niger [10] = assay: Antifungal activity against Aspergillus niger ATCC 16404 after 48 h by CLSI method; details: ATCC 16404, 48 h
Candida albicans [11] = assay: Antifungal activity against Fluconazole resistant Candida albicans clinical isolate 1 after 48 hrs by CLSI method; type: functional, organism-based; outline: as §3
Candida tropicalis = assay: Antifungal activity against Candida tropicalis ATCC 750 after 48 hrs by CLSI method; type: functional, organism-based; details: ATCC 750, 48 h
Outline: (§5)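 Yeast suspensions made from 3-5 colonies off 24-72 h SD agar plates in saline. They were diluted by OD630 standard curve in RPMI 1640 (0.2% dextrose, 0.03% glutamine, 0.165 M MOPS, pH 7.0) to 1.5 × 10³ CFU/ml. Twofold dilutions (11 concentrations, 20% DMSO-saline) run in duplicate. OD530 read before and after 35°C, 48 h. Line values are top test concentrations; no-growth endpoints give MIC/MFC.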

Candida parapsilosis = assay: Antifungal activity against Candida parapsilosis ATCC 22019 after 48 hrs by CLSI method; type: functional, organism-based; details: Lodderomyces parapsilosis, ATCC 22019, 48 h; outline: as §5
Candida albicans [12] = assay: Antifungal activity against Candida albicans ATCC 60193 after 48 hrs by CLSI method; type: functional, organism-based; details: ATCC 60193, 48 h; outline: as §3
Aspergillus flavus [13] = assay: Antifungal activity against Aspergillus flavus ATCC 204304 after 48 h by CLSI method; details: ATCC 204304, 48 h
Candida albicans [14] = assay: Antifungal activity against Candida albicans ATCC 32354 after 48 hrs by CLSI method; type: functional, organism-based; details: ATCC 32354, 48 h; outline: as §3
Aspergillus fumigatus [15] = assay: Antifungal activity against Aspergillus fumigatus ATCC 90906 after 48 h by CLSI method; details: ATCC 90906, 48 h
Cryptococcus neoformans [16] = assay: Antifungal activity against Cryptococcus neoformans ATCC 66031 after 72 hrs by CLSI method; type: functional, organism-based; details: ATCC 66031, 72 h; outline: as §1
Candida albicans [17] = assay: Antifungal activity against Candida albicans ATCC 90028 after 48 hrs by CLSI method; type: functional, organism-based; details: ATCC 90028, 48 h; outline: as §3
Trichophyton rubrum [18] = assay: Antifungal activity against Trichophyton rubrum ATCC 10218 by CLSI method; type: functional, organism-based; outline: as §4
Aspergillus niger [19] = assay: Antifungal activity against Aspergillus niger ATCC 16404 at 10.8 uM after 48 hrs by CLSI method; type: functional, organism-based

C[C@@H]1[C@H](O)[C@@H](C)/C=C/C=C/C=C/C=C/C=C/C=C/C=C/[C@H](O[C@@H]2O[C@H](C)[C@@H](O)[C@H](N)[C@@H]2O)C[C@@H]2O[C@](O)(C[C@@H](O)C[C@@H](O)[C@H](O)CC[C@@H](O)C[C@@H](O)CC(=O)O[C@H]1C)C[C@H](O)[C@H]2C(=O)O [AMPHOTERICIN B]
IC50 (Cryptococcus neoformans [1]): 300 nM | MFC (Cryptococcus neoformans [1]): 0.7 µM (≈ 0.647 µg/mL) | MIC (Cryptococcus neoformans [1]): 0.7 µM (≈ 0.647 µg/mL) | Activity (Aspergillus flavus [2]): inactive | MFC (Pichia kudriavzevii): 2.7 µM (≈ 2.5 µg/mL) | MIC (Pichia kudriavzevii): 2 µM (≈ 1.85 µg/mL) | IC50 (Candida albicans [3]): 600 nM | MFC (Candida albicans [3]): 2.7 µM (≈ 2.5 µg/mL) | MIC (Candida albicans [3]): 2.7 µM (≈ 2.5 µg/mL) | IC50 (Aspergillus fumigatus [4]): 1200 nM | MFC (Aspergillus fumigatus [4]): 10.8 µM (≈ 9.98 µg/mL) | MIC (Aspergillus fumigatus [4]): 2 µM (≈ 1.85 µg/mL) | MFC (Candida albicans [5]): 1.4 µM (≈ 1.29 µg/mL) | MIC (Candida albicans [5]): 1 µM (≈ 0.924 µg/mL) | IC50 (Nakaseomyces glabratus): 400 nM | MFC (Nakaseomyces glabratus): 1.4 µM (≈ 1.29 µg/mL) | MIC (Nakaseomyces glabratus): 1.4 µM (≈ 1.29 µg/mL) | IC50 (Candida albicans [6]): 200 nM | MFC (Candida albicans [6]): 1.4 µM (≈ 1.29 µg/mL) | MIC (Candida albicans [6]): 1 µM (≈ 0.924 µg/mL) | IC50 (Trichophyton rubrum [7]): 600 nM | MFC (Trichophyton rubrum [7]): 5.4 µM (≈ 4.99 µg/mL) | MIC (Trichophyton rubrum [7]): 1.4 µM (≈ 1.29 µg/mL) | IC50 [8]: 600 nM | MFC [8]: 2.7 µM (≈ 2.5 µg/mL) | MIC [8]: 2 µM (≈ 1.85 µg/mL) | IC50 [9]: 900 nM | MFC [9]: 1.4 µM (≈ 1.29 µg/mL) | MIC [9]: 1.4 µM (≈ 1.29 µg/mL) | IC50 (Aspergillus niger [10]): 900 nM | MIC (Aspergillus niger [10]): 2 µM (≈ 1.85 µg/mL) | IC50 (Candida albicans [11]): 200 nM | MFC (Candida albicans [11]): 1.4 µM (≈ 1.29 µg/mL) | MIC (Candida albicans [11]): 1 µM (≈ 0.924 µg/mL) | IC50 (Candida tropicalis): 300 nM | MFC (Candida tropicalis): 1.4 µM (≈ 1.29 µg/mL) | MIC (Candida tropicalis): 1 µM (≈ 0.924 µg/mL) | IC50 (Candida parapsilosis): 300 nM | MFC (Candida parapsilosis): 5.4 µM (≈ 4.99 µg/mL) | MIC (Candida parapsilosis): 2 µM (≈ 1.85 µg/mL) | IC50 (Candida albicans [12]): 200 nM | MFC (Candida albicans [12]): 1.4 µM (≈ 1.29 µg/mL) | MIC (Candida albicans [12]): 1 µM (≈ 0.924 µg/mL) | IC50 (Aspergillus flavus [13]): 1500 nM | MIC (Aspergillus flavus [13]): 2.7 µM (≈ 2.5 µg/mL) | MFC (Candida albicans [14]): 1.4 µM (≈ 1.29 µg/mL) | MIC (Candida albicans [14]): 1 µM (≈ 0.924 µg/mL) | IC50 (Aspergillus fumigatus [15]): 900 nM | MFC (Aspergillus fumigatus [15]): 2.7 µM (≈ 2.5 µg/mL) | MIC (Aspergillus fumigatus [15]): 1.4 µM (≈ 1.29 µg/mL) | IC50 (Cryptococcus neoformans [16]): 80 nM | MFC (Cryptococcus neoformans [16]): 0.34 µM (≈ 0.314 µg/mL) | MIC (Cryptococcus neoformans [16]): 0.34 µM (≈ 0.314 µg/mL) | MFC (Candida albicans [17]): 1.4 µM (≈ 1.29 µg/mL) | MIC (Candida albicans [17]): 1 µM (≈ 0.924 µg/mL) | IC50 (Trichophyton rubrum [18]): 600 nM | MFC (Trichophyton rubrum [18]): 1.4 µM (≈ 1.29 µg/mL) | MIC (Trichophyton rubrum [18]): 1.4 µM (≈ 1.29 µg/mL) | Activity (Aspergillus niger [19]): inactive
